# Screening results (PubChem)
# Most compounds without a hit are left out; they make up all but 2.3% or so of the library.
# GPR7 antagonist: GPR7 receptor antagonists, primary screen, cell-based, fluorescence, single concentration; 290,000 compounds, 1.1% hits; GPR7-expressing cells, fluorescence antagonist assay; Neuropeptides B/W receptor type 1 (Homo sapiens), P48145; inhibition, % at 4.4 µM; in the data active = inhibition above about 16%, passing the limit was not always enough;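 note: cells stimulated with the agonist NPW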
# EBV gp42 inh: Epstein-Barr virus gp42 inhibitors, primary screen, biochemical, uHTS, fluorescence polarization; Glycoprotein 42 (Epstein-Barr virus (strain AG876)), Q1HVG2; Fluorescence polarization binding assay, mP read-out; inhibition, % (tested at 21.74 µM); 220,000 compounds, 0.42% hits; AID 1085, 2008; in the data active = inhibition above about 50%
# Target sequence (Q1HVG2 whole entry, looked up): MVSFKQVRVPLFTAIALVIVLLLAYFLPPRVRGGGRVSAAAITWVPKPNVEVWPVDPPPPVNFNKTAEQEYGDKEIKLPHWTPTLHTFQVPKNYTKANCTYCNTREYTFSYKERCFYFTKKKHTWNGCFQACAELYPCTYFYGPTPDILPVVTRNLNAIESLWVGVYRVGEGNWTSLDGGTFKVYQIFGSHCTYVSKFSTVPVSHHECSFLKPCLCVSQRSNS
# ZTA counter: ZTA (EBV) inhibition in EBNA-1 counter-screen | P03206 | ZTA-DNA binding, fluorescence polarization | inhibition, % at 11 µM | 320,000 compounds, 0.15% hits | AID 2234; in the data active = inhibition above about 33%
# Target sequence (P03206 whole entry, looked up): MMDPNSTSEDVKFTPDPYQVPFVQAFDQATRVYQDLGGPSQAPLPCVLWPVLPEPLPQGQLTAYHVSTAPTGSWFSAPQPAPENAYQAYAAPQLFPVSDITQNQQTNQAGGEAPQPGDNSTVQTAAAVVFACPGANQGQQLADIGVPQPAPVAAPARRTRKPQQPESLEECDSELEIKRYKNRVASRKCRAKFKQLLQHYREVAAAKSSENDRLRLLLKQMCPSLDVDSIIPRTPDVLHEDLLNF
# HCV core dimer: inhibitors of HCV core protein dimerization, primary screen, biochemical, TR-FRET, high-throughput | TR-FRET GST/Flag-core106 dimerization, 1536-well | inhibition, % at 5 µM | 300,000 compounds, 0.33% hits;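 active = inhibition above the mean of all tested compounds plus 3 SD, set per screening campaign, cut at about 45% in these data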
#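 test system = GST/Flag-tagged HCV core106 proteins | probe or stimulus = Eu donor and XL665 acceptor anti-tag antibodies | times = compound-protein-antibody incubation 4 h at 22.5 °C | signal = TR-FRET, excitation 340 nm, emission 617 and 671 nm | measure = percent inhibition of core106 dimerization signal | controls = wells lacking GST-core106 and wells with excess unlabelled core106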
# HCV NS3 hel inh: inhibitors of HCV NS3 helicase, primary screen, biochemical, Cy5 molecular beacon fluorescence; Hepatitis C virus NS3 helicase; NS3 helicase DNA unwinding; inhibition, % at 10.9 µM; 290,000 compounds, 0.56% hits; AID 1800, 2009;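 active = inhibition above the mean of all tested compounds plus 3 SD, set per campaign, cut at about 35% in these data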
#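 Material: hepatitis C virus NS3 helicase domain fragment enzyme; measured by: Cy5 fluorescence, 0 and 60 min reads; control set: DMSO and thioflavine S; incubation: 60 min unwinding reaction at 25 °C after ATP addition; read-out basis: % inhibition from 60/0 min fluorescence ratio, DMSO 0%, thioflavine S 100%; repeats: singlicate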
# EBNA-1 inhibitor: EBNA-1 DNA-binding inhibitors, primary screen, biochemical, fluorescence polarization. inhibition, % at 14.8 µM. 300,000 compounds, 0.34% hits. AID 1950, 2009; in the data active = inhibition above about 28%
# GPR7 antag conf: GPR7 receptor antagonists, confirmation, cell-based, fluorescence, single concentration. GPR7-expressing cells, calcium fluorescence antagonist mode. shares compounds with GPR7 antagonist. inhibition, % at 4.4 µM. 2,400 compounds, 52% hits; in the data active = inhibition above about 24%;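 note: stimulated with the GPR7 agonist NPW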
# MCHR1 antag: MCHR1 antagonists in cells, counter-screen for GPR7 antagonist project, cell-based, fluorescence, human | 2,400 compounds, 62% hits | MCHR1-expressing cells, fluorescence antagonist assay | shares compounds with GPR7 antagonist | inhibition, % at 4.4 µM; in the data active = inhibition above about 22%
# A number is an active result; - = inactive; . = no result given.
SMILES,GPR7 antagonist,EBV gp42 inh,ZTA counter,HCV core dimer,HCV NS3 hel inh,EBNA-1 inhibitor,GPR7 antag conf,MCHR1 antag
C#CCOCCOCCOCCNc1nc(N2CCN(C(=O)Cn3cc(CCCN=C(N)N)nn3)CC2)nc(N2CCN(C(=O)Cn3cc(CCCN=C(N)N)nn3)CC2)n1,-,-,.,.,-,.,.,.
COc1cc(NC(=O)COc2cc(O)c3c(c2)OC(C)(C)CC3=O)cc(OC)c1OC,34.5,.,-,-,-,-,50.8,78.9
COc1ccc(NC(=O)COC(=O)c2c3c(nc4ccccc24)CCCC3)cc1Cl,32,-,-,-,-,-,35,73
CC(=O)c1ccc(S(=O)(=O)N2CCC(NC(=O)Nc3cccc(F)c3)CC2)cc1,-,-,-,-,-,-,.,.
COc1ccc(Cn2c(CCC(=O)Nc3ccccc3OC)nc3cccnc32)cc1,-,-,-,-,-,-,.,.
C/C(CC(=O)Nc1ccc(OCc2ccccc2)cc1)=N\NC(=O)C(=O)Nc1ccc(C)c(Cl)c1,-,-,-,-,-,-,.,.
CCN(CC)c1ccc(/C=C(\C#N)C(=O)NCc2ccco2)cc1,-,-,-,-,-,-,.,.
Clc1ccccc1/C=C/c1ccnc2ccccc12,-,-,-,-,-,-,-,-
O=C(CSc1ccccn1)Nc1ccc2ccccc2c1,-,-,-,-,-,-,.,.
C#CCOC(=O)C(NC(=O)c1ccccc1)=C1CCCCC1,-,-,-,-,-,-,.,.
CCc1ccc(N/C(=N/c2nc(C)cc(C)n2)NC(C)=O)cc1,-,.,-,-,-,-,.,.
C/C(=N/NC(=O)CCc1ccccc1)c1ccc2c(c1)OCO2,25.7,.,.,.,-,.,-,-
COc1ccccc1N(CCC#N)C(=O)CSc1ccc2c(c1)OCCO2,36,-,-,-,-,-,-,-
O=C(Nc1ccc(Cl)cc1)C1CC(=O)n2c(nc3ccccc32)N1 (centres undefined),23,-,-,-,-,-,-,-
Cc1cc(C)nc(/N=C(\N)Nc2cccc(OCc3ccccc3)c2)n1,96.9,-,-,-,-,-,91.4,105.2
CCOC(=O)C(C)On1c(-c2ccccc2)nc2ccc([N+](=O)[O-])cc21 (centres undefined),.,-,-,-,-,-,.,-
OCC(Cc1ccc2c(c1)OCO2)C(CO)Cc1ccc2c(c1)OCO2 (centres undefined),.,-,-,-,.,-,.,.
O=C(COc1ccc(F)cc1)N(Cc1ccco1)C1CCS(=O)(=O)C1 (centres undefined),-,.,-,-,-,-,.,.
O=C1NC(=S)S/C1=C\c1coc2ccccc2c1=O,27,-,-,-,-,-,-,-
CC1CC(C)CN(C(=O)c2ccc(S(=O)(=O)N3CC(C)CC(C)C3)cc2)C1 (centres undefined),25.1,.,-,-,-,-,23.8,22.9
COc1ccc(S(=O)(=O)N2CCc3ccccc3C2)cc1,-,-,-,-,-,-,.,.
Cc1nc(NC(=O)C2CC2)sc1C(=O)Nc1ccccc1Cl,-,.,.,.,-,.,.,.
O=C(CCC(=O)N1CCCCCC1)Nc1ccc([N+](=O)[O-])cc1,34,.,-,-,-,-,-,-
O=C(c1ccc2c(c1)OCO2)N(CC1CCCO1)C1(C(=O)NC2CCCC2)CCCCC1 (centres undefined),31.6,-,-,-,-,-,30.8,-
CCOc1ccccc1N=c1oc2cc(O)ccc2cc1C(=O)NCC1CCCO1 (centres undefined),28.7,-,-,-,-,-,-,-
CC(=O)Oc1ccc(C(c2ccc(OC(C)=O)cc2)c2ccccn2)cc1,66.3,-,-,-,-,-,76.2,46.6
